Laboratory results taken from article PMC8897208 (Acta Pharmaceutica Sinica. B, 2021).

Experiments:
SIRT6 [1] = target: T1, SIRT6 (Homo sapiens, UniProt Q8N6T7); assay: HPLC assay of SIRT6 deacetylation on H3K9Ac; assay type: biochemical; settings: 50 μmol/L JYQ-42, H3K9Ac peptide
SIRT6 [2] = target: T1, SIRT6; assay: In vitro nucleosome deacetylation assay; assay type: biochemical; settings: Western blot
Procedure, shortened: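 Nucleosomes were isolated from HeLa cells and deacetylated in vitro by SIRT6 in the presence of NAD+. H3K9Ac and H3K18Ac were detected by Western blot.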

HDAC1 = HDAC1 (Homo sapiens, UniProt Q13547); assay: HDACs selectivity assay; assay type: biochemical
Procedure, shortened: (§1)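 Enzyme selectivity panel was run by an outside contract lab to its standard assay protocols. IC50 values came from dose–response fitting of the data points. Each experiment was done independently at least three times.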

HDAC2 = HDAC2 (Homo sapiens, UniProt Q92769); assay: HDACs selectivity assay; assay type: biochemical
Procedure, shortened: as §1

HDAC5 = HDAC5 (Homo sapiens, UniProt Q9UQL6); assay: HDACs selectivity assay; assay type: biochemical
Procedure, shortened: as §1

HDAC7 = target: T2, HDAC7 (Homo sapiens, UniProt Q8WUI4); assay: HDACs selectivity assay; assay type: biochemical
T2 sequence (Q8WUI4 1-952): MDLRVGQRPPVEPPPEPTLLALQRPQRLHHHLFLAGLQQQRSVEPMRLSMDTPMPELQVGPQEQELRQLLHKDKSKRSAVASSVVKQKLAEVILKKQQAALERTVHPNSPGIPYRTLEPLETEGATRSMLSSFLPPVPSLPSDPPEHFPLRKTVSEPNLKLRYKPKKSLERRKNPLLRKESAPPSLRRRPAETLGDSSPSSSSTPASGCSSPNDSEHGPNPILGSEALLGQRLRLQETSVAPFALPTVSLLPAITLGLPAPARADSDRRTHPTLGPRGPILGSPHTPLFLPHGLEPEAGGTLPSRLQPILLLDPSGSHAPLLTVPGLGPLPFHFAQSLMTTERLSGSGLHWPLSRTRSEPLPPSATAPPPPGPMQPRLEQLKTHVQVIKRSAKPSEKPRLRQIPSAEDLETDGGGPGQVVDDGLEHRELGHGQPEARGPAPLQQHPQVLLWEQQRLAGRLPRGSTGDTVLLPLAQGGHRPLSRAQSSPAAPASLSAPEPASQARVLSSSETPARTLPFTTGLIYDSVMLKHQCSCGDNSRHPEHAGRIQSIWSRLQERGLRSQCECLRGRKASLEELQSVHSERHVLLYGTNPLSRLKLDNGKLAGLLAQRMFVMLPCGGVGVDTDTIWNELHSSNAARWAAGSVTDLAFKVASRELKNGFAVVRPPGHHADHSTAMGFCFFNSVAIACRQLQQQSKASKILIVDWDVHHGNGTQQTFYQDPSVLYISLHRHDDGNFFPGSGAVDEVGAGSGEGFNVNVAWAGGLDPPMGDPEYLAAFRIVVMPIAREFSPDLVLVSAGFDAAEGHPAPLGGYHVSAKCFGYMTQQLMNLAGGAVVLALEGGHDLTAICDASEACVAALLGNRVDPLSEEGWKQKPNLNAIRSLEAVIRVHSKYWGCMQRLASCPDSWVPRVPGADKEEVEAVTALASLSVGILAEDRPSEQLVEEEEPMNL
Procedure, shortened: as §1

SIRT2 = target: T3, SIRT2 (Homo sapiens, UniProt Q8IXJ6); assay: HDACs selectivity assay; assay type: biochemical
T3 sequence (Q8IXJ6 1-389): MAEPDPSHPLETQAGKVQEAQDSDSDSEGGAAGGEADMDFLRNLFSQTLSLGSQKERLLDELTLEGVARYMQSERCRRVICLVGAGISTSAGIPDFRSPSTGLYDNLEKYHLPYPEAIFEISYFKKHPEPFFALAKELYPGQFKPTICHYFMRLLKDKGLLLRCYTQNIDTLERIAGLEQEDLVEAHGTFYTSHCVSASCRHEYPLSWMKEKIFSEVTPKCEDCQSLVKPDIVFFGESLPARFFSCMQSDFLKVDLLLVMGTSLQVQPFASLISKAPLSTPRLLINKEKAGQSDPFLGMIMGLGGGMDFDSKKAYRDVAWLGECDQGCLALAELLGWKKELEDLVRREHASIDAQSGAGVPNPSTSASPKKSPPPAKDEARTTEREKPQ

full-length SIRT7 = target: T4, full-length SIRT7 (Homo sapiens, UniProt Q9NRC8); assay: Selectivity FDL deacetylation assay; assay type: biochemical
T4 sequence (Q9NRC8 1-400): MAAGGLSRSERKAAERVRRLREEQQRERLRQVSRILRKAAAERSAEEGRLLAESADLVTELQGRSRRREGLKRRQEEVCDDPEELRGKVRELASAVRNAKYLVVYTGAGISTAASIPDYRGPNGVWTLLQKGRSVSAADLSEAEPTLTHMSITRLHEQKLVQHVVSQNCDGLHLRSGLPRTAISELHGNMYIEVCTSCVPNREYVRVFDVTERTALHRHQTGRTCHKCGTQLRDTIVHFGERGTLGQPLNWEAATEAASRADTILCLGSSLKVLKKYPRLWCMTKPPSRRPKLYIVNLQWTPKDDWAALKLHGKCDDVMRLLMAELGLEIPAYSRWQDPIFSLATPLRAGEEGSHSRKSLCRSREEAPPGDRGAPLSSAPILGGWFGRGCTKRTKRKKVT

BXPC-3 cells [3] = assay: Western blot of SIRT6 substrates H3K9Ac, H3K18Ac, H3K56Ac; assay type: cell-based; settings: BXPC-3, indicated doses of JYQ-42 for 24 h
Procedure, shortened: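 BXPC-3 cells were grown in RPMI1640 and MiaPaCa-2 cells in DMEM, each with 10% FBS and penicillin/streptomycin, at 37 °C under 5% CO2. Both lines were STR-verified. Cells took test compound at 0, 10, 20 or 40 μmol/L for 24 or 48 h and were lysed in 1× SDS loading buffer. Proteins were separated on 12% SDS-PAGE and transferred to PVDF. Blocking used Tris-NaCl pH 7.5 with Tween-20 and 5% milk. Detection was chemiluminescent (HRP), with β-actin as loading control.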

BXPC-3 cells [4] = assay: Migration assay with xCELLigence RTCA-DP; assay type: cell-based; settings: 5, 10, 20 μmol/L, effect even at 5 μmol/L
MiaPaCa-2 cells = assay: Proliferation assay; assay type: cell-based; settings: MiaPaCa-2, up to 20 μmol/L, 48 h, CCK-8
BXPC-3 cells [5] = assay: Q-PCR for SIRT6, IL6, IL8 and TNF-α mRNA; assay type: cell-based; settings: BXPC-3, 10, 20, 40 μmol/L, 24 h, qPCR
BXPC-3 cells [6] = assay: ELISA for IL6, IL8 and TNF-α secretion; assay type: cell-based; settings: BXPC-3, 30 ng/mL PMA, 10, 20, 40 μmol/L, 24 h

T1 sequence (Q8N6T7 whole entry): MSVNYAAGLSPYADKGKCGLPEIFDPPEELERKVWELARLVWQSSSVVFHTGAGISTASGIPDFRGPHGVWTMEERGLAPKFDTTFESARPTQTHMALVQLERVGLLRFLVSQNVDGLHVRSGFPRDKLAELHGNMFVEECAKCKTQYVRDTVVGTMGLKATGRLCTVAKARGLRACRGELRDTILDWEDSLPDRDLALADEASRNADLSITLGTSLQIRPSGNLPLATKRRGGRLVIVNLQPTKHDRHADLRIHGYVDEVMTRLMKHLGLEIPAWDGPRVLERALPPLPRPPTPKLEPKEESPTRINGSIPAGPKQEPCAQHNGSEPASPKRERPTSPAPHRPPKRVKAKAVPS
Sequence of HDAC2 (Q92769 whole entry): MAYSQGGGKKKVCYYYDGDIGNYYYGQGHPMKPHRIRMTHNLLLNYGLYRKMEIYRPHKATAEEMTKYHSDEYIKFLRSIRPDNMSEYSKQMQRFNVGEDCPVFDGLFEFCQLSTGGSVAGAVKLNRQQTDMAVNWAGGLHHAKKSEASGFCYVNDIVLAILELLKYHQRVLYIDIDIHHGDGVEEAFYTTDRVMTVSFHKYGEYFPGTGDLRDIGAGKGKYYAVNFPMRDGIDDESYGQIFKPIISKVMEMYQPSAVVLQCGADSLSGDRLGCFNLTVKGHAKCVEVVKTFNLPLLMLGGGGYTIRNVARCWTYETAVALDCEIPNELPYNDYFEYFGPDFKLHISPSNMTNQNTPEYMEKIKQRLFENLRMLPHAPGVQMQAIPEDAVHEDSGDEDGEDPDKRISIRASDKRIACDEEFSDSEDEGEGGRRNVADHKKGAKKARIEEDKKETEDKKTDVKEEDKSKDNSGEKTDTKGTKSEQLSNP
Sequence of HDAC5 (Q9UQL6 whole entry): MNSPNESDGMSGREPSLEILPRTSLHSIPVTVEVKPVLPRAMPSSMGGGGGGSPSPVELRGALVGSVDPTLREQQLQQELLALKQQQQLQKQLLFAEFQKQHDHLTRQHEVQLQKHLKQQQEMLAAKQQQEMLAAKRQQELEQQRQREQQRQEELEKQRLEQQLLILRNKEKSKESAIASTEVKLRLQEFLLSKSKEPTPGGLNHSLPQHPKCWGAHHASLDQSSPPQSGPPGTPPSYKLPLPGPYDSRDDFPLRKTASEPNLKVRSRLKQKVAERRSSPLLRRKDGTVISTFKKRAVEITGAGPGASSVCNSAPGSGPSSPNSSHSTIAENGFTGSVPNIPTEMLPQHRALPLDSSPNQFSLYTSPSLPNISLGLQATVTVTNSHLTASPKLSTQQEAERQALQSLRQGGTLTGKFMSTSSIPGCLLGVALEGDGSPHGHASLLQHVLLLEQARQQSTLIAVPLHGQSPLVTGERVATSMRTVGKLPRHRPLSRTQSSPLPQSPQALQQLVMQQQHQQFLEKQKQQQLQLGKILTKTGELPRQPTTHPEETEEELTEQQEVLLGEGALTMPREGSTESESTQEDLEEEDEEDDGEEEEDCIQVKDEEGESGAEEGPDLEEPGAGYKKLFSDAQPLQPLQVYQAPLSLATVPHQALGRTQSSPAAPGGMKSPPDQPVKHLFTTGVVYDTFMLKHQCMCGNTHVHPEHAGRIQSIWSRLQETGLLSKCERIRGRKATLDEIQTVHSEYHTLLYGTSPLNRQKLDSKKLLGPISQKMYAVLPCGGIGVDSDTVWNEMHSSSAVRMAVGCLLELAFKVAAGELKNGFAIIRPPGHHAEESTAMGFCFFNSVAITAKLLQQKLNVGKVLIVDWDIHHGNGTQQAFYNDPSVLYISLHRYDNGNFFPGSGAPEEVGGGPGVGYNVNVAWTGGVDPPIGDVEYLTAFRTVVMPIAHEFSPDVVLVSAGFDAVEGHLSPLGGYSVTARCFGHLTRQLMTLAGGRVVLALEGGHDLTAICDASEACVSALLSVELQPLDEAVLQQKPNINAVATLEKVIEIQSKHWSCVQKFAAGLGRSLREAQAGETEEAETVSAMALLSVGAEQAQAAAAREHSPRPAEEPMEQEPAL
Sequence of HDAC1 (Q13547 whole entry): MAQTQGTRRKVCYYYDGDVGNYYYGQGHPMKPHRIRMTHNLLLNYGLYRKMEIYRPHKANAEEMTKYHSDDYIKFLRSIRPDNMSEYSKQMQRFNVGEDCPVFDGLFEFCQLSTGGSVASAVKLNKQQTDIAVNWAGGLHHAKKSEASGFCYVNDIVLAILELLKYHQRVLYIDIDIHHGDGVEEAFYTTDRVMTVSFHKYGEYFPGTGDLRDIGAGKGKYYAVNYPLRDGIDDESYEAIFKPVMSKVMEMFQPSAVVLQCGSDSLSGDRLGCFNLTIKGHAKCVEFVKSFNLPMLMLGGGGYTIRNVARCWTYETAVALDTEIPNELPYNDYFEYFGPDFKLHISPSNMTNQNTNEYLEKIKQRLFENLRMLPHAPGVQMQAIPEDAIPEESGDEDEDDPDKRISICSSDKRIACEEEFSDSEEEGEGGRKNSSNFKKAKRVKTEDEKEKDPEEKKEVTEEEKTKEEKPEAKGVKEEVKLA

amount of H3K9-free lysine peptides by HPLC (SIRT6 [1]): decreased prominently | inhibition of SIRT6 deacetylase activity on nucleosomes (SIRT6 [2]; 1 μmol/L): completely/totally inhibited | IC50 (HDAC1): > 100 µM | IC50 (HDAC2): > 100 µM | IC50 (HDAC5): > 100 µM | IC50 (HDAC7): > 100 µM | IC50 (SIRT2): 87.2 ± 1.1 µM | inhibition ratio at 50 μmol/L (SIRT2) (SIRT2; 50 μmol/L): 38.6% | SIRT2 IC50 relative to that of SIRT6 (SIRT2; IC50 SIRT2 / IC50 SIRT6): approximately 37 fold | Effect (SIRT2; SIRT2): Inhibition | IC50 (full-length SIRT7): > 100 µM
Compound: Nc1nonc1-n1cc(C(=O)N/N=C/c2cc(Cl)cc(C(F)(F)F)c2)nn1 [JYQ-42]
inhibition of SIRT6 deacetylase activity on nucleosomes (SIRT6 [2]; 0.5 μmol/L): inhibit the deacetylase activity of SIRT6 significantly | levels of H3K9Ac, H3K18Ac and H3K56Ac (BXPC-3 cells [3]): increased the levels of H3K9Ac, H3K18Ac and H3K56Ac in a dose-dependent manner | migration of pancreatic cancer cells (RTCA cell index) (BXPC-3 cells [4]): dramatically attenuated | cell growth (MiaPaCa-2 cells): no significant impact on cell growth | mRNA level of SIRT6 (BXPC-3 cells [5]): not significantly changed | secretion levels of IL6, IL8 and TNF-α (BXPC-3 cells [6]): blocked the secretion levels
